From ChEMBL document CHEMBL2150875, “1-Aryl-4-nitro-1H-imidazoles, a new promising series for the treatment of human African trypanosomiasis” (Eur J Med Chem, 2011)
Values after ≈ are worked out from the molar mass of the structure shown. Blank lines part the entries; values can stand above or below the molecule they belong to.

Legend:
[1] = Redox potential of the compound assessed as one electron redox potential by pulse radiolysis method; format: physicochemical
[2] = tested on: Trypanosoma brucei rhodesiense; experiment: Antiparasitic activity against Trypanosoma brucei rhodesiense STIB900 bloodstream forms assessed as reduction in cell viability after 70 hrs by alamar blue assay; format: functional, organism-based
L6 = experiment: Cytotoxicity against in rat L6 cells assessed as reduction in cell viability after 70 hrs by alamar blue assay; format: cell-based; details: L6, 70 h
Method in brief: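 L-6 rat skeletal myoblasts seeded at 4×10^4/mL. 37 °C, 5% CO2, 70 h, then resazurin viability read by fluorescence after 2–4 h. IC50 from sigmoidal inhibition curves.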

Lymphocyte [3] = experiment: Genotoxicity in human lymphocytes assessed as micronucleated binucleate cells level at 0.03 ug/mL incubated for 24 hrs measured under no recovery condition in absence of rat liver S9 fraction (reference value: 0.50%); format: toxicity, cell-based
Lymphocyte [4] = experiment: Genotoxicity in human lymphocytes assessed as micronucleated binucleate cells level at 5 ug/mL incubated for 20 hrs measured post 28 hrs recovery in absence of rat liver S9 fraction (reference value: 0.4%); format: toxicity, cell-based
Method in brief: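 Cultures were PHA-stimulated pooled female donor whole-blood lymphocytes, grown 48 h at 37 °C before treatment, with cytochalasin-B 6 µg/mL added at treatment. Without S9, exposure was 20 h with 28 h recovery. With rat S9, exposure was 3 h with 45 h recovery. Micronucleated binucleate cells were scored at 1000 per replicate on Giemsa-stained slides.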

Lymphocyte [5] = experiment: Genotoxicity in human lymphocytes assessed as micronucleated binucleate cells level at […] incubated for 20 hrs measured post 28 hrs recovery in absence of rat liver S9 fraction (reference value: 0.3%); format: toxicity, cell-based
[6] = Trypanosoma brucei, STIB900, 70 h, read-out: IC50

Compound: Cc1ncc([N+](=O)[O-])n1CCO [METRONIDAZOLE]
Activity [1]: -516 mV

Compound: COc1ccc(-n2cnc([N+](=O)[O-])c2)c(OC)c1
IC50 [2]: Not Active

Compound: Nc1nc(N)nc(Nc2ccc([As]3SCC(CO)S3)cc2)n1 (configuration not stated) [MELARSOPROL]
IC50 (L6): 1.3 µg/mL

Compound: O=[N+]([O-])c1cn(-c2ccc3c(c2)OCO3)cn1
IC50 (L6): > 90 µg/mL | IC50 [2, 6]: 940 nM

Compound: O=[N+]([O-])c1cn(-c2ccc(F)cc2F)cn1
IC50 [2]: Not Active

Compound: CC[C@]1(O)C[C@@H]2CN(CCc3c([nH]c4ccccc34)[C@@](C(=O)OC)(c3cc4c(cc3OC)N(C)[C@H]3[C@@](O)(C(=O)OC)[C@H](OC(C)=O)[C@]5(CC)C=CCN6CC[C@]43[C@@H]65)C2)C1 [VINBLASTINE]
Activity (Lymphocyte [3]): 6.06%

Compound: O=[N+]([O-])c1cn(-c2ccc(Cl)cc2Cl)cn1
IC50 [2]: Not Active

Compound: NCCCC(N)(C(=O)O)C(F)F (configuration not stated) [EFLORNITHINE]
IC50 (L6): 12 µg/mL (≈ 65.9 µM) | IC50 [2, 6]: 3800 nM

Compound: CSc1ccc(OCc2ncc([N+](=O)[O-])n2C)cc1 [FEXINIDAZOLE]
Activity [1]: -511 mV | IC50 (L6): > 90 µg/mL | IC50 [2, 6]: 2570 nM

Compound: COc1ccc(-n2cnc([N+](=O)[O-])c2)cc1OC
IC50 [2]: Not Active

Compound: O=[N+]([O-])c1cc[n+]([O-])c2ccccc12 [4-NITROQUINOLINE-1-OXIDE]
Activity (Lymphocyte [4]): 3.5% | Activity (Lymphocyte [5]): 4.8%

Compound: O=[N+]([O-])c1cn(-c2c(F)cccc2F)cn1
IC50 [2]: Not Active

Further lines, results first:

IC50 [2]: Not Active
Compound: O=[N+]([O-])c1cn(-c2ccccc2Br)cn1

IC50 [2]: Not Active
Compound: O=[N+]([O-])c1cn(-c2ccccc2Cl)cn1

IC50 [2]: Not Active
Compound: Cc1ccc(-n2cnc([N+](=O)[O-])c2)c(Br)c1

IC50 [2]: Not Active
Compound: Cc1ccc(-n2cnc([N+](=O)[O-])c2)c(C)c1

IC50 [2]: Not Active
Compound: O=[N+]([O-])c1cn(-c2cc(Cl)ccc2Cl)cn1
